Legend:
[1] = Cytotoxicity against human H4 cells after 72 hrs; type: cell-based
Procedure, shortened: (§1)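 Cells kept in DMEM with 5% foetal calf serum, L-glutamine, penicillin/streptomycin at 37 °C, 5% CO2. Seeded cells exposed to 3-fold serial dilutions (starting 0.5 mg/mL; DMSO stock, final DMSO <0.1%) for 72 h at 37 °C. Treated wells (n=2) compared with controls (n=24). CC50 taken from concentration-effect curve.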

[2] = Cytotoxicity against human Caco-2 cells after 72 hrs; type: cell-based; procedure, shortened: as §1
[3] = Ratio of CC50 for human Caco-2 cells to IC50 for rotavirus RF assessed by inhibition of infectivity following virus attachment

Structure (SMILES) | CC50 at 72 h [1] [µM] | CC50 at 72 h [2] [µM] | Ratio CC50/IC50 [3]
C=C1[C@@H](CO)O[C@H](n2ccc(=O)[nH]c2=O)[C@@H](O)[C@H]1O | 1850 | – | –
O=C1C=C[C@@H](n2ccc(=O)[nH]c2=O)O[C@@H]1CO | 2100 | – | –
C=C1C=C[C@@H](n2ccc(=O)[nH]c2=O)O[C@@H]1CO | 2120 | – | –
C=C1C=C[C@@H](n2ccc(=O)[nH]c2=O)O[C@@H]1COC(c1ccccc1)(c1ccccc1)c1ccccc1 | 1040 | – | –
Cc1cn([C@H]2C[C@H](N=[N+]=[N-])[C@@H](CO)O2)c(=O)[nH]c1=O [ZIDOVUDINE] | – | 56.1 | 2.5

Reference: ChEMBL document CHEMBL1156702, “Synthesis and molecular modelling of unsaturated exomethylene pyranonucleoside analogues with antitumor and antiviral activities” (Eur J Med Chem, 2008)
